# High-throughput results as filed in PubChem BioAssay.
# S1P3 antagonist: S1P3 receptor antagonists, primary screen, cell-based. Sphingosine 1-phosphate receptor 3 (Homo sapiens), Q99500. CHO S1P3 NFAT-BLA reporter, FRET fluorescence, antagonist mode. inhibition, % at 4.98 µM. actives 0.27% (n = 170,000);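 active = inhibition above the plate cutoff, the mean inhibition of test wells on that plate plus 3 SD, cut at about 28% in these data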;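 also: cells challenged with S1P at its EC80 of 0.8 µM; blue over green emission ratio from cleaved BLA substrate after 4 h stimulation; 0% = S1P-stimulated wells and 100% = unstimulated DMSO-only wells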
# Target sequence (Q99500 whole entry, looked up): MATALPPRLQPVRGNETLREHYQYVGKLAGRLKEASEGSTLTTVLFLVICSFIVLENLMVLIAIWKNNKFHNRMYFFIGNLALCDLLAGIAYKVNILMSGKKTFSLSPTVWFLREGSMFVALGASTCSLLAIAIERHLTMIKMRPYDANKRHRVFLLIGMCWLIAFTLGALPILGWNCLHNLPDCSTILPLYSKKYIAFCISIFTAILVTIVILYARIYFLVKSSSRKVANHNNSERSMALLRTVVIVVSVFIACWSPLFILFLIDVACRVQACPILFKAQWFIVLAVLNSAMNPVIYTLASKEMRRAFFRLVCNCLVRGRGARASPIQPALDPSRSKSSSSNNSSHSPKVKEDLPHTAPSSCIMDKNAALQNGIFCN
# S1P4 ag: S1P4 receptor agonists, primary screen, cell-based; Sphingosine 1-phosphate receptor 4 (Homo sapiens), O95977; S1P4-expressing cell line, agonist reporter assay; activation, % at 4.98 µM; actives 0.35% (n = 220,000); AID 1509, 2009; in the data active = activation above about 11%;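 also: 0% = DMSO vehicle and 100% = reference agonist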
# Hsp70 act: Hsp70 transcriptional activators, primary screen, cell-based, HeLa, Hsp70 promoter luciferase, luminescence, 10 µM; actives 0.04% (n = 200,000); HeLa Hsp70 promoter luciferase reporter; scaled: vehicle 0, proteasome-inhibitor control 100%; activation, % at 10 µM;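 active = activation above the mean across all tested compounds plus 3 SD, cutoff set per campaign, cut at about 5.5% in these data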;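 also: 100% = MG132 at 30 µM as the positive control and 0% = DMSO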
# Mdm2 ligase inh: MDM2-luciferase reporter signal enhancers, primary screen, MDM2 E3 ligase inhibitor project, cell-based, luminescence, 1536-well; E3 ubiquitin-protein ligase Mdm2 (Homo sapiens), Q00987; signal enhancement, % at 5 µM; actives 0.11% (n = 210,000); cell-based MDM2 ubiquitination luciferase reporter, 2 h; 0 = plate control, 100 = twice control, blank-subtracted;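 active = signal enhancement of 30% or more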;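 also: luminescence tracks abundance of the self-degrading MDM2-luciferase fusion protein; higher signal means inhibition of MDM2 E3 ligase activity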
#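 system = mammalian cells stably expressing self-ubiquitinating, self-degrading MDM2 E3–luciferase fusion | quantity = 2000 cells per well seeded | incubation = 4 h cell settling then 2 h compound exposure, 37 °C | signal = SteadyLite luminescence, 15 min reagent step | benchmarks = plate control and blank wells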
# Dynein transport: inhibitors of GR-EGFP nuclear translocation, primary screen, dynein cargo transport inhibitor project, imaging, high-content, 3617.4 mouse cells. actives 0.47% (n = 220,000). AID 1381, 2008. test concentration mostly 20 µM; stimulated with dexamethasone, 1 µM; stronger effect = lower value. z-score, hits read low;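 active = plate z-score of nuclear minus cytoplasmic receptor signal below a set negative limit, without overly bright fluorescence or cell loss, cut at about -3.5 in these data, passing the limit was not always enough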;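 also: z-score of nuclear minus cytoplasmic ring GR-EGFP intensity difference per well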
#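 Buffer or medium: tetracycline-free induction medium containing charcoal-stripped FBS / Reagent: dexamethasone agonist, 1.0 µM final, for 30 min / Technique: automated 10x imaging of fixed Hoechst-stained cells / Times: induction 48 h, compound 1 h, agonist 30 min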
# S1P4 antag: S1P4 receptor antagonists, primary screen, cell-based | Sphingosine 1-phosphate receptor 4 (Homo sapiens), O95977 | S1P4-expressing cells, antagonist mode, reporter read-out | inhibition, % at 4.98 µM | actives 0.26% (n = 220,000); in the data active = inhibition above about 29%;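 also: 0% = wells stimulated with agonist and 100% = vehicle wells without agonist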
# Dynein confirm: dynein cargo transport inhibitors, GR-EGFP translocation, confirmation, imaging, high-content imaging, GR-EGFP cells | calls only at 20 µM | actives 69% (n = 1,000) | 3617.4 GR-EGFP nuclear translocation imaging, dexamethasone-induced | shares compounds with Dynein transport;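 active = inhibition of receptor movement into the nucleus at or above a set limit in both runs, with normal cell brightness and cell count; inconclusive = limit reached in only one run, brightness and count normal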;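 also: dexamethasone at 1 µM final in well for 30 min; nuclear minus cytoplasmic GR-EGFP mean intensity difference in channel 2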
# Active calls of the source: *; i = inactive; ? = inconclusive; · = no result given; + = active, no number. Only some compounds are listed: those with a hit (about 1.3% of all), similar ones and a draw of the others.
SMILES,S1P3 antagonist,S1P4 ag,Hsp70 act,Mdm2 ligase inh,Dynein transport,S1P4 antag,Dynein confirm
COc1ccc(C(F)(F)F)cc1N/C=C/c1nnnn1-c1ccc(C)cc1,-7.9,-2.4,·,-10.2,0.509,7.7,·
S=c1nc(-c2csc3c2CCCC3)[nH][nH]1,-5.3,0.0,0.0,-12.3,-0.0987,-17.9,·
COC(=O)c1cc(=O)n(CCc2ccccc2F)c(=Nc2ccc(F)c(Cl)c2)s1,·,-0.3,-0.1,6.9,-4*,-19.2,+
CN(C(=O)CCl)C1CCCc2ccccc21 (stereo not given),-4.0,2.3,-0.5,1.5,-7.6*,-3.3,+
CC1=CC(=Nc2c(C)n(C)n(-c3ccccc3)c2=O)C=CC1=O,-9.4,-0.8,·,-16.4,-3.67*,14.7,+
CS(=O)(=O)N1CCN(c2ccc(NC(=S)NC(=O)c3ccccc3[N+](=O)[O-])cc2)CC1,-0.1,0.8,0.0,-6.1,1.01,-1.3,·
CNC(=O)COC(=O)c1ccccc1C(=O)c1ccc(Cl)c([N+](=O)[O-])c1,7.5,-1.4,3.5,7.2,-4.3*,17.9,+
O=C(CCl)N(Cc1ccccc1)c1ccccc1,-6.2,0.0,-0.2,-8.8,-5.28*,17.9,+
CCOC(=O)CSc1nnc([C@H](Cc2ccccc2)NC(=O)OC(C)(C)C)o1,-30.4,-0.6,-0.3,-69.4,0.208,1.5,·
COCCCNc1nc2c(-c3ccc(Cl)cc3)nnn2c2ccccc12,-15.7,1.7,-0.3,·,-4.19*,-4.8,i
CCCCC(=O)Nc1nnc(CCOC)s1,-17.8,0.8,0.2,-6.0,0.205,-4.1,·
N#C/C(=C\c1ccc(N2CCOCC2)o1)C(=O)Nc1ccc(O)cc1,-7.6,-1.2,-0.2,-15.3,1.61,1.0,·
CCc1nnc(NC(=O)C2CCCCC2)s1,4.8,1.3,-0.1,-11.5,1.72,-34.6,·
Cc1cc(Oc2ccc(-c3ccccc3)cc2)n2ncnc2n1,-8.2,-0.6,0.2,11.5,-4.7*,-1.4,+
COc1ccc(C(=O)/C=C/C(=O)N(CC(=O)NCCC(C)C)Cc2cccs2)c(O)c1,-2.2,2.1,0.3,-8.8,-6.14*,-2.0,+
Cc1cccc(Cn2c(=O)n(Cc3ccco3)c(=O)c3ccccc32)c1,-25.2,-1.2,-0.4,-12.0,-0.466,7.1,·
O=C(NC(=S)Nc1ccc(-c2ccc(CO)o2)cc1)c1cccs1,-2.5,-1.9,0.5,-20.1,-6.62*,-4.1,i
O=C(/C=C/c1ccc(F)cc1)c1cc(Br)ccc1O,7.3,1.7,·,-73.5,-3.81*,5.7,+
O=C(c1ccccc1)c1ccc(COC(=O)c2cnccn2)cc1,7.7,-1.3,-0.4,-12.2,0.321,-5.7,·
C/C(=N\NC(=O)CCn1nnc2ccccc21)c1cccs1,-1.4,-1.6,·,-19.5,0.17,3.0,·
CCCCN1CCCC1CNC(=O)c1cc(C#N)c2ccccc2c1OC (stereo not given),-9.9,0.9,-0.5,·,·,1.4,·
COC(=O)c1ccccc1NC(=O)CSc1ncn[nH]1,-7.1,-0.3,·,-12.5,-0.0327,-5.8,·
CC1=CC(=Nc2c(C)n(C)n(-c3ccccc3)c2=O)C=C(C)C1=O,-16.6,1.4,-0.2,-13.5,-1.3,-2.6,·
O=C(Cn1cnc2c(cnn2-c2ccccc2)c1=O)OCc1ccccc1,-4.5,-1.5,-0.3,-12.4,-0.233,-14.8,·
Cc1ccc(S(=O)(=O)N2CCCN(C(=O)OC(C)(C)C)CC2)cc1,3.7,0.6,·,-8.0,-0.0913,-6.7,·
SMILES,S1P3 antagonist,S1P4 ag,Hsp70 act,Mdm2 ligase inh,Dynein transport,S1P4 antag,Dynein confirm
CC(C)N(CC(=O)Nc1ccc(Cl)cc1C(F)(F)F)C(=O)CCl,-10.5,-1.2,0.3,-6.0,-7.06*,-13.9,+
CCOC(=O)C1CCCN(C(=O)Cn2sc3nc(C)cc(C)c3c2=O)C1 (stereo not given),-3.1,-2.1,-0.2,-9.9,-4.08*,-2.7,?
Cn1c(=O)c(NCCc2ccccc2)c2c3c(cccc31)C(=O)c1ccccc1-2,·,1.8,-0.4,0.2,-5.14*,-12.8,+
Cc1ccc(SC(=O)c2c([N+](=O)[O-])c(C)nn2C)cc1,6.2,-0.2,·,-8.4,-4.24*,19.2,+
O=C(O)CCc1ccc(-c2ccccc2)n1CC(=O)O,·,0.3,-0.5,-12.5,-0.247,-1.9,·
COc1cc(/C=C(/C(=O)c2cccs2)c2nc3ccccc3[nH]2)ccc1O,·,1.8,-0.3,-3.0,-3.96*,17.9,+
Cc1ccc(-c2csc(=S)n2CC(=O)OCC(=O)NCc2ccc(F)cc2)cc1,·,-1.9,-0.3,-2.9,0.106,-4.8,·
O=c1cc(N=Nc2ccc(Cl)cc2)[nH]c(=O)[nH]1,-8.4,-0.6,·,-24.4,-4.52*,4.3,+
N#CC12COC3(CCCCC3C1(C#N)C#N)OC2=N (stereo not given),4.0,3.7,·,-34.8,-5.04*,-6.8,+
Cc1c(NC(=O)CSCc2c(F)cccc2Cl)c(=O)n(-c2ccccc2)n1C,-0.2,1.0,0.0,-1.4,0.225,-22.8,·
O=C(Nc1ccc(N2CCOCC2)c(Cl)c1)c1ccc([N+](=O)[O-])o1,6.0,-1.3,0.5,4.8,-4.48*,17.0,+
O=C(NCC1CCCO1)c1ccc2c(=O)n(Cc3cccc(Br)c3)c(=S)[nH]c2c1 (stereo not given),-7.8,-0.1,-0.4,-3.7,-0.375,-4.6,·
CCCCCn1c(=O)c2ccccc2n2c(CCl)nnc12,13.4,-0.1,0.5,4.3,-6.46*,-11.3,+
CN=c1scc(-c2cccs2)n1/N=C/c1ccc(O)c(O)c1O,0.7,2.9,-0.5,-39.7,-3.64*,-19.1,?
CCOC(=O)/C(C#N)=C/c1c(Oc2cccc(C)c2)nc2c(C)cccn2c1=O,-17.0,0.0,-0.5,-10.2,-0.794,-15.3,·
CC1(C)COC(/C=C/c2ccc([N+](=O)[O-])cc2)=N1,9.4,-0.8,0.6,-4.3,-4.14*,-15.2,+
Cc1ccc(N(C(=O)CNC(=O)c2ccco2)C(C(=O)NC2CCCC2)c2cccnc2)cc1C (stereo not given),10.6,-0.2,-0.3,-8.6,-0.647,-5.0,·
